# Measurements of several laboratories.
# Each line is one published result; the experiments were not run side by side.
# Target: G protein-coupled receptor kinase 4 (GRK4, Homo sapiens, UniProt P32298)
Structure (SMILES),read-out,method,tested at,remaining binding [%]
CN(C)C(=O)Cn1cc(-c2nc([C@@](C)(c3ccc(-c4cnc(N)nc4)cc3)C3CC3)no2)cn1,cell-free assay,competition with immobilised ligand,1 µM,86
O=C(c1ccc(Nc2ncc(Cl)c(-c3cc4ccccc4s3)n2)cc1)N1CCC(N2CCCC2)CC1,binding,competition with immobilised ligand,1 µM,3.5
C[C@@H](c1ccc(-n2cnc3c(N)ncnc32)cc1)N1CCc2nn(C)c(Cc3ccccc3)c2C1=O,binding,competition with immobilised ligand,0.1 µM,59
CCN1CCN(Cc2ccc(C(=O)Nc3ccc(C)c(Oc4ccc5c(c4)CC(=O)N5)c3)cc2C(F)(F)F)CC1,binding,competition with immobilised ligand,1 µM,100
CN(C)c1nccc(-c2cnc3ncccn23)n1,binding,,1 µM,88
O=C(c1ccc(Nc2nccc(-c3cc4ccccc4s3)n2)cc1)N1CCC(N2CCCC2)CC1,binding,competition with immobilised ligand,1 µM,0.4
N#CC1(c2ccccn2)CCN(Cc2cc(C(=O)N3CCCC3)c(=O)n3ccccc23)CC1,cell-free assay,competition with immobilised ligand,1 µM,86
c1cncc(-c2cccc(Nc3nccc(NC4CCCCC4)n3)c2)c1,binding,competition with immobilised ligand,10 µM,56
O=C(NCCCN1CCOCC1)c1ccc(Nc2ncc(Cl)c(-c3ccc(Cl)s3)n2)cc1,binding,competition with immobilised ligand,1 µM,2.7
CCCCN(CCCC)C(=O)CN1C[C@H](c2cc(OC)c3c(c2)OCO3)[C@@H](C(=O)O)[C@@H]1CC(C)(C)CCC,cell-free assay,competition with immobilised ligand,1 µM,100
O=C(NCC1CCOCC1)c1n[nH]cc1NC(=O)c1c(F)cccc1F,binding,competition with immobilised ligand,1 µM,100
CN(C)c1ncc(F)c(-c2cnn3ncccc23)n1,binding,,1 µM,100
CNC(=O)[C@@H]1CC[C@@H](n2c(-c3ccc4cnccc4c3)nc3ccc(C(=O)NCc4cccc(C(N)=O)c4)cc32)C1,binding,competition with immobilised ligand,1 µM,93
CN(C)c1nccc(-c2cnn3ncccc23)n1,binding,,1 µM,100
Nc1cnc(N2CCc3cc(S(=O)(=O)Nc4c(F)cc(Cl)cc4F)cc(N4CCCC4=O)c32)nc1,cell-free assay,competition with immobilised ligand,1 µM,100
Cc1cnn2ncc(-c3ccnc(N(C)C)n3)c2c1,binding,,1 µM,55
FC(F)(F)Oc1cccc(-c2cnc3ccc(-c4ccncc4)nn23)c1,cell-free assay,competition with immobilised ligand,5 µM,43
C[C@@H]1CCN(c2nccc(-c3cnn4ncccc34)n2)C1,binding,,1 µM,56
COc1ccc2c(O[C@@H]3C[C@H]4C(=O)N[C@]5(C(=O)O)CC5/C=C\CCCCC[C@H](NC(=O)OC5CCCC5)C(=O)N4C3)cc(-c3csc(NC(=O)C(C)C)n3)nc2c1C (stereo partly drawn),cell-free assay,competition with immobilised ligand,1 µM,67
COc1ccnn2ncc(-c3ccnc(N(C)C)n3)c12,binding,,1 µM,79
CCCOc1ccc([C@@H]2[C@@H](C(=O)O)[C@H](c3ccc4c(c3)OCO4)CN2CC(=O)Nc2c(CC)cccc2CC)cc1,cell-free assay,competition with immobilised ligand,1 µM,100
